Experimental data published in ChEMBL document CHEMBL1123529, “Analogues of substance P. Peptides containing D-amino acid residues in various positions of substance P and displaying agonist or receptor selective antagonist effects” (1986).

Key:
[1] = biological target: Substance-P receptor (Cavia porcellus) (UniProt P30547); experiment: Antagonistic activity against Substance P(6-11) receptor in guinea pig ileum at concentration of 14 uM.; assay type: functional, tissue-based
How it was run: (§1)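 Distal ileum from Dunkin-Hartley guinea pigs (300-350 g, both sexes) in a Krebs organ bath at 37 °C, gassed with 95% O2/5% CO2. Agonist (SP or SP(6-11)) dose-response curves run on a 3-min cycle with 1-min contact, with and without antagonist. Dose ratio = agonist EC50 with antagonist / EC50 alone. At least two preparations per compound; ratios below 2 taken as insignificant.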

[2] = biological target: Substance-P receptor (Cavia porcellus) (UniProt P30547); experiment: Evaluated in vitro for percent agonist activity in guinea pig ileum (substance P receptor); assay type: functional, tissue-based
[3] = biological target: Substance-P receptor (Cavia porcellus) (UniProt P30547); experiment: Antagonistic activity against Substance P receptor in guinea pig ileum at concentration of 14 uM.; assay type: functional, tissue-based; how it was run: as §1
[4] = biological target: Substance-P receptor (Cavia porcellus) (UniProt P30547); experiment: Antagonistic activity against Substance P(6-11) receptor in guinea pig ileum at concentration of 50 uM.; assay type: functional, tissue-based; how it was run: as §1
[5] = biological target: Metabotropic glutamate receptor 3 (Rattus norvegicus) (UniProt P31422); experiment: Antagonistic activity against Glutamate receptor in rat spinal cord at concentration of 50 uM.; assay type: functional, tissue-based
How it was run: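 Neonatal hemisectioned spinal cord from Wistar rats (Alderley Park strain, 2-7 days old), anaesthetised with intraperitoneal urethane (25% w/v, […]) and then decapitated. Cord superfused with oxygenated medium at 1 mL/min. Agonist (SP, SP(6-11), glutamate or carbachol) applied as 2-mL doses in the superfusate. Antagonist superfused for at least 15 min before agonists were retested. Read-out: % change in ventral root–cord DC potential response amplitude.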

[6] = biological target: Substance-P receptor (Rattus norvegicus) (UniProt P14600); experiment: Antagonistic activity against Substance P(6-11) receptor in rat spinal cord at concentration of 50 uM.
[7] = biological target: Substance-P receptor (Cavia porcellus) (UniProt P30547); experiment: Antagonistic activity against Substance P receptor in guinea pig ileum at concentration of 50 uM.; assay type: functional, tissue-based; how it was run: as §1
[8] = biological target: Substance-P receptor (Rattus norvegicus) (UniProt P14600); experiment: Antagonistic activity against Substance P receptor in rat spinal cord at concentration of 50 uM.
[9] = biological target: Substance-P receptor (Cavia porcellus) (UniProt P30547); experiment: In vitro percent agonist activity in guinea pig ileum.; assay type: functional, tissue-based
How it was run: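 Distal ileum from Dunkin-Hartley guinea pigs (300-350 g, either sex) in a 5-mL organ bath of Krebs solution at 37 °C, gassed with 95% O2/5% CO2. Dose-response curves were run on a 3-min cycle with 1-min agonist contact and washout. Agonist activity is expressed as a percentage of substance P.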

[10] = biological target: Substance-P receptor (Cavia porcellus) (UniProt P30547); experiment: Antagonistic activity against Substance P(6-11) receptor in guinea pig ileum at concentration of 5 uM.; assay type: functional, tissue-based; how it was run: as §1
[11] = biological target: Substance-P receptor (Rattus norvegicus) (UniProt P14600); experiment: Antagonistic activity against Substance P(6-11) receptor in rat spinal cord at concentration of 5 uM.
[12] = biological target: Substance-P receptor (Rattus norvegicus) (UniProt P14600); experiment: Antagonistic activity against Substance P receptor in rat spinal cord at concentration of 5 uM.
[13] = biological target: Substance-P receptor (Cavia porcellus) (UniProt P30547); experiment: Antagonistic activity against Substance P receptor in guinea pig ileum at concentration of 5 uM.; assay type: functional, tissue-based; how it was run: as §1
[14] = biological target: Substance-P receptor (Rattus norvegicus) (UniProt P14600); experiment: Antagonistic activity against Substance P(6-11) receptor in rat spinal cord at concentration of 10 uM.
[15] = biological target: Metabotropic glutamate receptor 3 (Rattus norvegicus) (UniProt P31422); experiment: Antagonistic activity against Glutamate receptor in rat spinal cord at concentration of 10 uM.; assay type: functional, tissue-based
How it was run: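 Cord superfused with oxygenated medium at 1 mL/min. Agonist (SP, SP(6-11), glutamate or carbachol) applied as 2-mL doses in the superfusate. Antagonist superfused for at least 15 min before agonists were retested. Read-out: % change in ventral root–cord DC potential response amplitude.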

Chain of Substance-P receptor (Cavia porcellus) (P30547 whole entry): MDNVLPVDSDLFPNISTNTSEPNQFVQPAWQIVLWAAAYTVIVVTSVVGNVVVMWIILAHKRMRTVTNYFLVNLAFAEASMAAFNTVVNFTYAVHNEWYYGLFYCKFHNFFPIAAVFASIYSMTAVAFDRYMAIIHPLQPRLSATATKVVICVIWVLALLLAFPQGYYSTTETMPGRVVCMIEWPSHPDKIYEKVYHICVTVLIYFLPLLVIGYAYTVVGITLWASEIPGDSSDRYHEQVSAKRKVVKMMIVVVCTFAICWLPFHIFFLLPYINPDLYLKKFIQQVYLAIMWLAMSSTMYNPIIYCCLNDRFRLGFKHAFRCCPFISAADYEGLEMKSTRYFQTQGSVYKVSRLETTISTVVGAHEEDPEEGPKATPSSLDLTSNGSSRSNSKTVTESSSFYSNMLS
Chain of Substance-P receptor (Rattus norvegicus) (P14600 whole entry, looked up): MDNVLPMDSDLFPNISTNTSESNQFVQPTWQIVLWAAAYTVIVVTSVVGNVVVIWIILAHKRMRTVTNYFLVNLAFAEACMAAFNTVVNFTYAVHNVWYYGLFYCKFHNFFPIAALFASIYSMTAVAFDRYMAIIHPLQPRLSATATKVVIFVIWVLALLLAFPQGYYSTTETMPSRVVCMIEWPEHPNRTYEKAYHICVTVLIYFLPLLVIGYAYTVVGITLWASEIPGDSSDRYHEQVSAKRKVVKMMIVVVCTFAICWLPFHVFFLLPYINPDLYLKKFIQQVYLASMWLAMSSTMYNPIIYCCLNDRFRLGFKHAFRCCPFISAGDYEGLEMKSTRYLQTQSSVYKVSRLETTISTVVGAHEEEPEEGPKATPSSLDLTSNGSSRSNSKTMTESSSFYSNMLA
Chain of Metabotropic glutamate receptor 3 (Rattus norvegicus) (P31422 23-879 limits assumed): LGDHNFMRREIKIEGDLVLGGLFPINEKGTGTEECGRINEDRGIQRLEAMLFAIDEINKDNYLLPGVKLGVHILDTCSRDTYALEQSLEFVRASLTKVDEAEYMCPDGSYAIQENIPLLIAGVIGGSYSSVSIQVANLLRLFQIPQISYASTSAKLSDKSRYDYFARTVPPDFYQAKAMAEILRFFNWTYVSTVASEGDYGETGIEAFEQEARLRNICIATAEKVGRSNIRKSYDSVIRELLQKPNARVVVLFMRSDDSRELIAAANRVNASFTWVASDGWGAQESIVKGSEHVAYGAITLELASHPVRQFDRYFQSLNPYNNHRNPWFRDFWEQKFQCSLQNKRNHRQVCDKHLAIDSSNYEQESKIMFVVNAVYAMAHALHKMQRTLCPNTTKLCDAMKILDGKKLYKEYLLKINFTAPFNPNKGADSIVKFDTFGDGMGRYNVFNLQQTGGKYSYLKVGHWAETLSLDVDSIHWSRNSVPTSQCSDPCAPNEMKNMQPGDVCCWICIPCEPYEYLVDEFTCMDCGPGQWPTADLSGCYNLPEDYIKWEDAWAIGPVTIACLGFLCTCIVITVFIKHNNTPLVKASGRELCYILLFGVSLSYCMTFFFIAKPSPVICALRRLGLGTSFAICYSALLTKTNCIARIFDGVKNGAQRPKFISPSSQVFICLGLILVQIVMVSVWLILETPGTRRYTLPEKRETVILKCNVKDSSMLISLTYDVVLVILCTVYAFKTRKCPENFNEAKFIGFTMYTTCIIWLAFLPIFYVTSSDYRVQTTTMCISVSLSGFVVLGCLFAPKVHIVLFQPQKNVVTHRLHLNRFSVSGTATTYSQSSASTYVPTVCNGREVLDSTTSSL

| Structure (SMILES) | SP [2] | Change in amplitude response [5] | Change in amplitude response [6] | Change in amplitude response [8] | Activity [10] | Change in amplitude response [11] | Change in amplitude response [12] | Activity [13] | Change in amplitude response [14] | other results |
| --- | --- | --- | --- | --- | --- | --- | --- | --- | --- | --- |
| COC(=O)[C@@H](CCSC)NC(=O)[C@H](CC(C)C)NC(=O)CNC(=O)[C@H](Cc1ccccc1)NC(=O)[C@H](Cc1ccccc1)NC(=O)[C@@H]1CCCN1C(=O)[C@H]1CCCN1C(=O)[C@@H]1CCCN1C(=O)[C@H](CCCCNC(=O)OCc1ccccc1)NC(=O)[C@@H]1CCCN1C(=O)[C@H](CCCN=C(N)N)NC(=O)OCc1ccccc1 | 0.004% |  |  |  |  |  |  |  |  | Activity [1]: < 2 dose ratio; Activity [3]: < 2 dose ratio |
| COC(=O)[C@@H](CCSC)NC(=O)[C@H](CC(C)C)NC(=O)[C@@H](Cc1c[nH]c2ccccc12)NC(=O)[C@H](Cc1c[nH]c2ccccc12)NC(=O)[C@@H](Cc1c[nH]c2ccccc12)NC(=O)[C@H](CCC(N)=O)NC(=O)[C@H](CCC(N)=O)NC(=O)[C@@H]1CCCN1C(=O)[C@H](CCCCNC(=O)OCc1ccccc1)NC(=O)[C@@H]1CCCN1C(=O)[C@H](CCCN=C(N)N)NC(=O)OCc1ccccc1 |  |  |  |  |  |  |  |  |  | SP [9]: 0% |
| COC(=O)[C@@H](CCSC)NC(=O)[C@H](CC(C)C)NC(=O)[C@@H](Cc1c[nH]c2ccccc12)NC(=O)[C@H](Cc1c[nH]c2ccccc12)NC(=O)[C@@H](Cc1c[nH]c2ccccc12)NC(=O)[C@H](CCC(N)=O)NC(=O)[C@H](CCC(N)=O)NC(=O)[C@@H]1CCCN1C(=O)[C@H](CCCCNC(=O)OCc1ccccc1)NC(=O)[C@@H]1CCCN1C(=O)[C@@H](N)CCCN=C(N)N |  | -18% |  | -29% | < 2 dose ratio | -13% | 11% | < 2 dose ratio | -62% |  |

Further lines, with some results ahead:

| SP [2] | Change in amplitude response [5] | Change in amplitude response [6] | Change in amplitude response [8] | Activity [10] | Change in amplitude response [11] | Change in amplitude response [12] | Activity [13] | Change in amplitude response [14] | Structure (SMILES) | other results |
| --- | --- | --- | --- | --- | --- | --- | --- | --- | --- | --- |
| 0% | -36% | -22% | -30% |  |  |  |  |  | COC(=O)[C@H](CCSC)NC(=O)[C@@H](NC(=O)[C@H](NC(=O)[C@H](Cc1ccccc1)NC(=O)[C@H](Cc1ccccc1)NC(=O)[C@H](CCC(N)=O)NC(=O)[C@H](CCC(N)=O)NC(=O)[C@@H]1CCCN1C(=O)[C@H](CCCCNC(=O)OCc1ccccc1)NC(=O)[C@@H]1CCCN1C(=O)[C@H](CCCN=C(N)N)NC(=O)OCc1ccccc1)C(C)C)C(C)C | Activity [4]: < 2 dose ratio; Activity [7]: < 2 dose ratio |
| 0% | -37% | -86% | -9% | < 2 dose ratio | -46% | 12% | < 2 dose ratio |  | COC(=O)[C@H](CCSC)NC(=O)[C@@H]1CCCN1C(=O)[C@H]1CCCN1C(=O)[C@H](Cc1ccccc1)NC(=O)[C@H](Cc1ccccc1)NC(=O)[C@H](CCC(N)=O)NC(=O)[C@H](CCC(N)=O)NC(=O)[C@@H]1CCCN1C(=O)[C@H](CCCCNC(=O)OCc1ccccc1)NC(=O)[C@@H]1CCCN1C(=O)[C@H](CCCN=C(N)N)NC(=O)OCc1ccccc1 |  |
| 0.001% | -17% | -21% | -13% |  |  |  |  | 31% | COC(=O)[C@@H](CCSC)NC(=O)[C@H](CC(C)C)NC(=O)CNC(=O)[C@H](Cc1ccccc1)NC(=O)[C@H](Cc1ccccc1)NC(=O)[C@@H](NC(=O)[C@H](NC(=O)[C@@H]1CCCN1C(=O)[C@H](CCCCNC(=O)OCc1ccccc1)NC(=O)[C@@H]1CCCN1C(=O)[C@H](CCCN=C(N)N)NC(=O)OCc1ccccc1)C(C)C)C(C)C | Change in amplitude response [15]: -5% |
